Test results as given in ChEMBL document CHEMBL1125577, “Determination of dissociation constants of high affinity (pM) human renin inhibitors: application to analogues of ditekiren (U-71,038)” (J Med Chem, 1991).
Numbered stars: 1 amine (or outer) side, 2 acyl side, 3 side chain; on linkers, the order of the positions; unused ones are H or OH. Square brackets hold non-standard residues; d marks the D form. Peptide text beside a SMILES is read from it. * marks the point of attachment. ξ: configuration not given here. X1 = CC(C)C[C@H](N[*:1])[C@@H](O)C[C@H](C(=O)[*:2])C(C)C; X2 = OC[C@H]1O[C@@H](O)[C@H](N*)[C@H](O)[C@@H]1O; NH(2-picolyl-N-oxide) = [O-][n+]1ccccc1CN*; NMeH = CN[C@@H](Cc1c[nH]cn1)C(=O)O; NHCH2(2-pyridyl) = c1ccc(CN*)nc1; Ile(3ξ) = CCC(C)[C@H](N)C(=O)O; NHC(CH2OH)3 = OCC(CO)(CO)N*; Boc = CC(C)(C)OC(=O)*; CO = O=C([*:1])[*:2]

Tests used:
Renin [1] = target: T1, Renin (Homo sapiens, UniProt P00797); experiment: In vitro inhibition of human renin by radio-immuno assay of angiotensin I (ANG I)
T1 sequence (P00797 whole entry): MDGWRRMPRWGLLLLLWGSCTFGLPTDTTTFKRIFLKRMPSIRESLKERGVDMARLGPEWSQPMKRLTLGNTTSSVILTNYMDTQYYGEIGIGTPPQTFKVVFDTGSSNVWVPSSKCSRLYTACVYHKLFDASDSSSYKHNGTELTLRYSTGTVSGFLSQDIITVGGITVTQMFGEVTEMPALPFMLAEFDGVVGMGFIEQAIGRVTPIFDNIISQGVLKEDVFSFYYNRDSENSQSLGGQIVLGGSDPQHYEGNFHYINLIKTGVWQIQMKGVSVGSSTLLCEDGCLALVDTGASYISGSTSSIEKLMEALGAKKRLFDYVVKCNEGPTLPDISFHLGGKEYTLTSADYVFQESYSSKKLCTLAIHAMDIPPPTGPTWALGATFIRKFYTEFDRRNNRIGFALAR

[2] = The dissociation constant determined by fluorescence displacement assay
Method in brief: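 Unlabeled inhibitor (6.6 and 13 nM) then added for 2.5 h more, with fluorescence read before and after each addition. Kd fitted from predicted binding curves or numerical solution, as the mean of three duplicate determinations.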

Renin [3] = target: T1, Renin; experiment: In vitro inhibition constants using recombinant human renin assay

IC50 (Renin [1]) [nM] | Kd [2] [nM] | Ki (Renin [3]) [nM] | SMILES
1.1 | 0.434 | – | CC[C@H](C)[C@H](NC(=O)[C@@H](C[C@H](O)[C@H](CC(C)C)NC(=O)[C@H](Cc1c[nH]cn1)N(C)C(=O)[C@H](Cc1ccccc1)NC(=O)[C@@H]1CCCN1C(=O)N[C@@H]1[C@H](O)[C@H](O)[C@@H](CO)O[C@H]1O)C(C)C)C(=O)NCc1cccc[n+]1[O-] ({X2-CO}-PF[NMeH][X1]I-{NH(2-picolyl-N-oxide)})
0.26 | 0.044 | – | CC[C@H](C)[C@H](NC(=O)[C@@H](C[C@H](O)[C@H](CC(C)C)NC(=O)[C@H](Cc1c[nH]cn1)N(C)C(=O)[C@H](Cc1ccccc1)NC(=O)[C@@H]1CCCN1C(=O)OC(C)(C)C)C(C)C)C(=O)NC(CO)(CO)CO (Boc-PF[NMeH][X1]I-{NHC(CH2OH)3})
– | 0.111 | – | CC[C@H](C)[C@H](NC(=O)[C@@H](C[C@H](O)[C@H](CC(C)C)NC(=O)[C@H](Cc1c[nH]cn1)N(C)C(=O)[C@H](Cc1ccccc1)NC(=O)[C@@H]1CCCN1C(=O)NC(CO)(CO)CO)C(C)C)C(=O)NCc1ccccn1 ({NHC(CH2OH)3-CO}-PF[NMeH][X1]I-{NHCH2(2-pyridyl)})
0.58 | – | 0.051 | CCC(C)[C@H](NC(=O)[C@@H](C[C@H](O)[C@H](CC(C)C)NC(=O)[C@H](Cc1cnc[nH]1)N(C)C(=O)[C@H](Cc1ccccc1)NC(=O)[C@@H]1CCCN1C(=O)NC(CO)(CO)CO)C(C)C)C(=O)NCc1cccc[n+]1[O-] (some centres not stated) ({NHC(CH2OH)3-CO}-PF[NMeH][X1][Ile(3ξ)]-{NH(2-picolyl-N-oxide)})
– | 0.131 | – | CC[C@H](C)[C@H](NC(=O)[C@@H](C[C@H](O)[C@H](CC(C)C)NC(=O)[C@H](Cc1c[nH]cn1)N(C)C(=O)[C@H](Cc1ccccc1)NC(=O)[C@@H]1CCCN1C(=O)OC(C)(C)C)C(C)C)C(=O)NCc1cccc[n+]1[O-] (Boc-PF[NMeH][X1]I-{NH(2-picolyl-N-oxide)})
0.24 | 0.066 | 0.043 | CC[C@H](C)[C@H](NC(=O)[C@@H](C[C@H](O)[C@H](CC(C)C)NC(=O)[C@H](Cc1c[nH]cn1)NC(=O)[C@@H](Cc1ccccc1)NS(=O)(=O)c1cccc2c(N(C)C)cccc12)C(C)C)C(=O)NCc1ccccn1

Continued, molecule first:

SMILES | IC50 (Renin [1]) [nM] | Kd [2] [nM] | Ki (Renin [3]) [nM]
CC[C@H](C)[C@H](NC(=O)[C@@H](C[C@H](O)[C@H](CC(C)C)NC(=O)[C@H](Cc1cnc[nH]1)N(C)C(=O)[C@H](Cc1ccccc1)NC(=O)[C@@H]1CCCN1C(=O)OC(C)(C)C)C(C)C)C(=O)NCc1cccc[n+]1[O-] (Boc-PF[NMeH][X1]I-{NH(2-picolyl-N-oxide)}) | 0.33 | – | –
CCC(C)[C@H](NC(=O)[C@@H](C[C@H](O)[C@H](CC(C)C)NC(=O)[C@H](Cc1c[nH]cn1)N(C)C(=O)[C@H](Cc1ccccc1)NC(=O)[C@@H]1CCCN1C(=O)NC(CO)(CO)CO)C(C)C)C(=O)NCc1cccc[n+]1[O-] (some centres not stated) ({NHC(CH2OH)3-CO}-PF[NMeH][X1][Ile(3ξ)]-{NH(2-picolyl-N-oxide)}) | – | 0.033 | –
CC[C@H](C)[C@H](NC(=O)[C@@H](C[C@H](O)[C@H](CC(C)C)NC(=O)[C@H](Cc1c[nH]cn1)N(C)C(=O)[C@H](Cc1ccccc1)NC(=O)[C@@H]1CCCN1C(=O)OC(C)(C)C)C(C)C)C(=O)NCc1ccccn1 [DITEKIREN] | 0.26 | 0.04 | 0.04
CC[C@H](C)[C@H](NC(=O)[C@@H](C[C@H](O)[C@H](CC(C)C)NC(=O)[C@H](Cc1cnc[nH]1)N(C)C(=O)[C@H](Cc1ccccc1)NC(=O)[C@@H]1CCCN1C(=O)NC(CO)(CO)CO)C(C)C)C(=O)NCc1ccccn1 ({NHC(CH2OH)3-CO}-PF[NMeH][X1]I-{NHCH2(2-pyridyl)}) | 0.33 | – | –
